# Screening data (PubChem BioAssay)
# Shown are actives, neighbours in structure and some others; about 2.6% of the full set was active somewhere.
# Rce1 inh = yeast Rce1p protease inhibitors, primary screen, biochemical, fluorescence, cell-free homogeneous; calls only; hit rate 0.27% among 290,000; AID 2563, 2010; CAAX prenyl protease 2 (Saccharomyces cerevisiae (strain ATCC 204508 / S288c)), Q03530; yeast membranes, quenched prenylated peptide cleavage fluorescence;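 active means fall in fluorescence gain of 50% or more versus controls, with final raw signal at or below 3038400; inconclusive means same 50% fall but final raw signal above 3038400; inactive means fall in fluorescence gain under 50%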
# Target sequence (Q03530 whole entry, looked up): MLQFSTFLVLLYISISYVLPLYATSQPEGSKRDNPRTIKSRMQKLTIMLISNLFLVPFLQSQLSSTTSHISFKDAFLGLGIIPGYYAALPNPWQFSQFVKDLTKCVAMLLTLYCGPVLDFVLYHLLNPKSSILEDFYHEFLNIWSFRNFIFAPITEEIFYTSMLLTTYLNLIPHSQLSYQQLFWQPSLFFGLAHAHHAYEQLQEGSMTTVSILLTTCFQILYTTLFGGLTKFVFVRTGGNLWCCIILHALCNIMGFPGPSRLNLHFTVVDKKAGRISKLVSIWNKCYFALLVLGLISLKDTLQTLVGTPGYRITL
# Platelet DG rel = inhibitors of platelet dense granule secretion, primary screen, cell-based, MLPCN, human platelets; hit rate 0.22% among 300,000; inhibition, %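 (compounds screened at 7.5 µM in platelet-rich plasma)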; human platelet-rich plasma, SFLLRN dense granule ATP release, luminescence;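 active means mean replicate score, as percent of positive control, at or above 50; inconclusive means mean below 50 but at least one replicate at or above 50; inactive means mean and every replicate below 50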
# TAAR1 agonist = human TAAR1 agonists, primary screen, Fluo-8 calcium fluorescence, CHO RD-HGA16 cells; vehicle wells 0%, saturating PEA agonist 100%; activation, % at 3 µM; hit rate 0.99% among 360,000; AID 624467, 2012;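 active means activation above the mean activation of all test compounds in the run plus 3 SD, cut at about 38% in these data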
# Target sequence (Q96RJ0 whole entry, looked up): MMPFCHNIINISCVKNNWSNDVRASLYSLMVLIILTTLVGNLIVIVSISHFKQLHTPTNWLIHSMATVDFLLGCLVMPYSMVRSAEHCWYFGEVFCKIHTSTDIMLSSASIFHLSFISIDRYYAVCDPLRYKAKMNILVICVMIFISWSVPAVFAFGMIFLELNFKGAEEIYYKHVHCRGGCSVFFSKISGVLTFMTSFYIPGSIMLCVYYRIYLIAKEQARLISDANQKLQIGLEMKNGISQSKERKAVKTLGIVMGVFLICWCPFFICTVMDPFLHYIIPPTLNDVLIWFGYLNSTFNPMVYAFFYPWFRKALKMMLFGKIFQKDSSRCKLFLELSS
#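 Assay system – CHO-derived RD-HGA16 cells with stable Gα16 and human TAAR1 · Compound dosing – one-point dosing at 3 µM (nominal) · Incubation – 17-24 h seeding, 75 min 37 °C dye, 30 min RT · Measured by – kinetic Fluo-8 calcium fluorescence · Control set – DMSO vehicle as 0%, PEA at EC100 as 100% · Repeats – single well for each compound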
# VLA-4 inh = inhibition in human VLA-4 binding assay, primary screen, VLA-4 allosteric modulator project, MLPCN library, flow cytometry, VLA-4 expressing cells. Integrin alpha-4 (Homo sapiens), P13612. ligand binding flow cytometry. inhibition, % (about 7 µM as worked out from the volumes in the protocol). hit rate 0.2% among 330,000. AID 2557, 2010; in the data active means inhibition above about 50%
# TAAR1 antag = human TAAR1 antagonists, primary screen, Fluo-8 calcium fluorescence, CHO RD-HGA16 cells; Trace amine-associated receptor 1 (Homo sapiens), Q96RJ0; antagonist; inhibition, % at 3 µM; hit rate 1.5% among 360,000;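 active means inhibition above a per-plate cutoff, the mean inhibition of test compounds on that plate plus 3 SD, cut at about 49% in these data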
#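 Test system: CHO RD-HGA16 cells bearing hTAAR1 | Reagent: β-PEA, EC80 | Compound dosing: 3 µM, single point | Schedule: Dye loading 75 min at 37 °C, then 30 min room temperature | Signal: Calcium fluorescence with Fluo-8 | Evaluation: Percent inhibition of PEA-evoked calcium signal, max/basal emission ratio | Control set: DMSO-only wells and EC80 β-PEA-stimulated wells | Repeats: Singlicate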
# VLA-4 allo CP = retest of VLA-4 allosteric modulators, confirmation, cell-based, cherry-picked plates, U937, HUTS-21 LIBS antibody | hit rate 2% among 1,300 | shares compounds with VLA-4 inh | inhibition, % at 6.7 µM | U937 cells, HUTS-21 LIBS mAb binding, flow cytometry; LDV ligand present at threefold Kd; in the data active means inhibition above about 40%
# Hits are given with their value; . = inactive; ? = inconclusive; / = no result given.
SMILES,Rce1 inh,Platelet DG rel,TAAR1 agonist,VLA-4 inh,TAAR1 antag,VLA-4 allo CP
OC(c1cccc(Cl)c1)c1nc(-c2cnc3ccccc3c2)cs1 (centres undefined),/,/,.,/,.,/
O=C(O)c1ccc2c(c1)C(=O)N(c1cccc3ccccc13)C2=O,.,.,.,58,.,.
O=C(NC(=S)N1CCCCC1CO)c1cc(Br)ccc1Cl (centres undefined),/,/,.,/,.,/
O=C(CN1C(=O)NC2(CCc3ccccc32)C1=O)Nc1ccc(Br)cc1F (centres undefined),/,/,.,.,.,/
CCN(c1ccccc1)S(=O)(=O)c1cccc(C(=O)NCc2ccncc2)c1,.,.,.,.,.,/
O=C(O)Cc1ccc(NS(=O)(=O)c2ccccc2Cl)cc1,.,.,.,.,.,.
O=C1COc2ccc(N3C(=O)c4ccccc4C3=O)cc2N1,.,.,/,52,/,.
CCN(c1ccccc1)S(=O)(=O)c1ccc(C(=O)Nc2cccc(NC(C)=O)c2)cc1,/,/,.,.,.,/
CC1CC2C3CCC4=CC(=O)C=CC4(C)[C@@]3(Cl)C(O)CC2(C)C1(O)C(=O)CO (some centres undefined),.,.,.,.,.,.
Cc1cc(O)cc(=O)n1-c1cccc(C(F)(F)F)c1,/,/,.,/,.,/
Cc1ccc(CN2CCN(Cc3cccc(OCCO)c3)CC2CCO)o1 (centres undefined),/,.,.,.,.,.
CC1C(=O)N2CCCc3cc(S(=O)(=O)Nc4ccccc4C(N)=O)cc1c32 (centres undefined),.,.,.,.,.,.
N=c1c(C(=O)NCc2ccc(F)cc2)cc2c(=O)n3ccccc3nc2n1CC1CCCO1 (centres undefined),?,.,.,89,.,.
COc1cc(/C=N/NC(=O)C2CC(=O)N(c3ccc(C)cc3)C2)cc(OC)c1OC (centres undefined),/,.,.,.,.,/
CCOc1ccc(CCN2C(=O)C(=O)N([C@@H](Cc3ccccc3)CN3CCC[C@H]3CN3C(=O)C(=O)NC[C@@H]3Cc3ccccc3)C[C@@H]2Cc2ccccc2)cc1,/,/,.,/,.,/
CCN(C[C@H]1N[C@@](Cc2ccccc2)(C(=O)OC)[C@H]2C(=O)N(Cc3ccccc3)C(=O)[C@@H]12)C(=O)c1ccccc1,/,/,.,50,.,.
COc1ccc(NC(=O)CCn2cccc2)c(OC)c1,.,.,.,58,.,.
CCN(CC)S(=O)(=O)c1ccc(Cl)c(NC(=O)COc2ccc3c(C)cc(=O)oc3c2)c1,.,.,.,.,.,/
COc1cccc(N2CCN(CC(=O)NCc3ccccc3)CC2)c1,.,.,.,.,.,/
CCOC(=O)Cn1cnc2c(nnn2-c2cccc(OC)c2)c1=O,.,.,.,.,.,.
Cc1c(NC(=O)Nc2ccc(Cl)c(Cl)c2)c(=O)n(-c2ccccc2)n1C,/,/,.,65,.,.
CCOc1ccc(S(=O)(=O)N2CCN(C(=O)c3cc([N+](=O)[O-])ccc3N3CCOCC3)CC2)cc1,/,/,.,.,.,/
O=C(O)c1ccc2c3c(cccc13)C(=O)N(c1cccc3ccccc13)C2=O,.,.,.,.,.,/
COc1ccc(N2CCN(S(=O)(=O)CCNC(=O)COc3ccccc3C)CC2)cc1,.,.,.,.,.,/
COC(=O)c1cc(CNC(=O)C(C)NS(=O)(=O)c2ccc(C)c(C)c2)ccc1OC (centres undefined),.,.,.,.,.,.
SMILES,Rce1 inh,Platelet DG rel,TAAR1 agonist,VLA-4 inh,TAAR1 antag,VLA-4 allo CP
O=C1CCC(c2ccccc2)=NN1,.,.,.,.,.,/
CC[C@@H]1CC2=C(C(=O)OC(C)(C)O2)[C@@H](c2ccc(Cl)cc2)O1,/,/,.,/,.,/
CCCCN1CC[C@@H]2C=CC[C@H](C(=O)OC)[C@@H]2C1=O,/,/,.,/,.,/
COC(=O)CNC(=O)CNC(=O)c1nn(-c2ccc(OC)c(Cl)c2)c(=O)c2ccccc12,.,.,.,.,.,/
CCN(CC)CCN1C(=O)C(O)=C(C(C)=O)C1c1ccccc1[N+](=O)[O-] (centres undefined),.,.,.,.,.,/
O=C(c1cc(-c2ccncc2)nc2ccccc12)N1CCN(c2ncccn2)CC1,/,/,.,.,.,.
COc1cccc(N(C(=O)CS(=O)CC(=O)Nc2ccc(F)cc2)C(C(=O)NC2CCCCC2)c2cccs2)c1 (centres undefined),.,.,.,.,.,.
CC(=O)Nc1ccc(CCc2nc3ccccc3[nH]2)cc1,.,.,.,.,.,/
O=C(CN1CCN(Cc2ccccc2)CC1)N/N=C/C=C/c1ccccc1[N+](=O)[O-],.,.,.,.,.,.
CC(C(=O)N(C)Cc1cccc(F)c1)N1CCN(S(=O)(=O)c2ccc3c(c2)OCCCO3)CC1 (centres undefined),/,/,.,/,.,/
COC[C@H]1CCCN1c1ccc2c(c1)O[C@@H](COCc1ccccc1)CN([C@@H](C)c1ccccc1)S2(=O)=O,/,/,.,/,.,/
COc1ccc(C(=O)c2cc([N+](=O)[O-])ccc2N2CCOCC2)cc1,.,.,.,.,.,47
COc1cc(OC)cc(C(=O)Nc2cccc(NC(C)=O)c2)c1,.,.,.,.,.,/
CCOC(=O)c1ccc(Nc2nc(C(=O)OCC)nc3ccccc23)cc1,.,.,.,.,.,/
COc1cccc(CN(C)Cc2cc(=O)oc3c(C)c(C)ccc23)c1,.,.,.,.,.,/
Cn1c(C(=O)N[C@@H](Cc2ccccc2)C(=O)O)cc2cc(Cl)ccc21,.,.,.,.,.,/
O=C1c2c(O)cc(O)cc2O[C@H](c2ccc(O)cc2)[C@H]1O,.,.,.,50,.,.
CSc1ncccc1C(=O)OCC(=O)Nc1ccc(S(=O)(=O)N2CCCC2)cc1,.,.,.,.,.,.
Nc1nc(SCc2ccccc2)sc1C(=O)N1CCCCC1,/,/,.,/,.,/
CN1CCN(c2nc(-c3ccccc3O)nc3ccccc23)CC1,.,.,.,.,.,.
Cc1nc2ccc(Br)cn2c1C(=O)N/N=C\c1ccc(C(C)C)cc1,.,.,.,.,.,/
CC(C)(C)c1nnc(NC(=O)NS(=O)(=O)c2ccccc2)s1,.,.,.,73,.,.
O=c1[nH]c(-c2ccccc2)ncc1Oc1ccccc1,.,.,.,.,.,/
CC1(C(=O)NS(=O)(=O)c2cccc(F)c2)CCN1C(=O)CC1CCCC1 (centres undefined),/,/,.,/,.,/
COC(=O)c1cc(-c2ccc(C)o2)nc2ccccc12,.,.,.,.,.,.
Clc1cccc(CNc2ccn3nc(-c4cccc(Cl)c4)cc3n2)c1,/,/,.,/,.,/
COc1ccc(CCNC(=O)/C=C\c2ccccc2)cc1OC,.,.,.,.,.,/
